What all share (type): functional
For one assay, the system named is SR. The experiment in a line: Growth inhibition of human SR cells after 48 hrs by SRB assay. The settings on record: for TGI: read-out: pTGI (converted). Summed up: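 NCI ~60-cell-line five-dose screen. Cells were preincubated 24-48 h, then given compound at 10-fold dilutions from 10^-4 to 10^-8 M with 48 h continuous exposure. SRB protein stain was read by absorbance at time zero, in untreated control and with drug. GI50 was derived from [(Ti-Tz)/(C-Tz)]x100=50, TGI from Ti=Tz, and LC50 from [(Ti-Tz)/Tz]x100=-50.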
For orientation: In SRB staining, fixed cells bind dye roughly in proportion to their protein.

For assay [1], the system named is Trypanosoma brucei brucei. Put plainly: Antitrypanosomal activity against bloodstream form of Trypanosoma brucei brucei strain 90-13 assessed as inhibition of parasite growth at 10 ug/ml after 72 hrs by resazurin reduction test. The settings on record: strain 90-13, 72 h. In outline: (§1)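 Trypanosoma brucei brucei 90-13 bloodstream forms, grown in HMI9 with 10% FCS at 37 °C under 5% CO2. Log-phase parasites were seeded at 10^5 cells/mL with or without inhibitor, with stocks prepared in DMSO. After 72 h, resazurin was added and fluorescence was read at 530/590 nm after a further 4 h. Percent growth inhibition was calculated versus drug-free parasites, with DMSO as control.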
A general note: Alamar Blue is a resazurin reagent that responds to reducing activity.

Assay [2] has as its system Trypanosoma brucei brucei. The experiment in a line: Antitrypanosomal activity against bloodstream form of Trypanosoma brucei brucei strain 90-13 assessed as inhibition of parasite growth at 1 ug/ml after 72 hrs by resazurin reduction test. The settings on record: strain 90-13, 72 h. Summed up:
as §1

Assay [3] can be described thus: Growth inhibition of human HOP92 cells after 48 hrs by SRB assay. The settings on record: HOP-92, 48 h; for TGI: read-out: pTGI (converted). Summed up:
(§2)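 NCI five-dose assay against the ~60-cell-line panel (nine cancer types). Tenfold dilutions from 10−4 to 10−8 M were used with continuous 48-h exposure and SRB absorbance readout. Percent growth was computed from time-zero, control and treated absorbances. GI50 is the concentration giving 50% lower net protein increase than controls. Values not reached are reported as beyond the tested range.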

The subject of a further assay is SF-268. Put plainly: Anticancer activity against human SF268 cells assessed as cell growth at 100 uM after 48 hrs by SRB assay. The settings on record: SF-268, 48 h, read-out: Activity. In outline: (§3)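 NCI one-dose primary screen on a three-line panel (breast MCF7, lung NCI-H460, CNS SF-268). Cells were inoculated and preincubated 24–48 h, then exposed to a single concentration of 10−4 M for 48 h. The endpoint was sulforhodamine B protein staining, and results are expressed as percent growth relative to untreated control cells. Negative values denote cytotoxicity.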

The subject of the next assay is MCF7. Put plainly: Anticancer activity against human MCF7 cells assessed as cell growth at 100 uM after 48 hrs by SRB assay. The settings on record: MCF7, 48 h, read-out: Activity. Summed up: as §3
For a further assay, the system named is NCI-H460. The experiment in a line: Anticancer activity against human NCI-H460 cells assessed as cell growth at 100 uM after 48 hrs by SRB assay. The settings on record: NCI-H460, 48 h, read-out: Activity. Summed up: as §3
The test system of another assay is Malme-3M. The experiment in a line: Growth inhibition of human MALME-3M cells after 48 hrs by SRB assay. In outline:
as §2

In another assay the test system is MDA-MB-435. The experiment in a line: Growth inhibition of human MDA-MB-435 cells after 48 hrs by SRB assay. The settings on record: MDA-MB-435, 48 h. In outline: as §2
A further assay deals with KM12. The experiment in a line: Growth inhibition of human KM12 cells after 48 hrs by SRB assay. The settings on record: KM12, 48 h. In outline: as §2
Another assay relates to CCRF-CEM. Put plainly: Growth inhibition of human CCRF-CEM cells after 48 hrs by SRB assay. Summed up: as §2

The structures appear in SMILES notation.

Turning to `NS(=O)(=O)c1ccc(NC(=O)c2cc3ccccc3c(=O)s2)cc1`, in the assay on SR, the concentration for 50% growth inhibition (GI50) (as a rule, the concentration giving 50% growth inhibition) was 31.6 µM and the TGI was above 100 µM.
With `COc1ccc2cc(C(=O)Nc3cccc4ccccc34)sc(=O)c2c1OC`, the inhibition – broadly, the relative decrease from the control value, in per cent – at 10 µg/mL in [1] is 41.2%. In addition, the inhibition at 1 µg/mL in assay [2] is 20.8%. In [3], the GI50 was 20.4 µM and the TGI is 69.2 µM.
As for `O=C(Nc1nccs1)c1cc2ccccc2c(=O)s1`, the results for the growth at 100 µM in the assay with SF-268, with MCF7 and with NCI-H460 were 90%, 91% and 93%, respectively.
The corresponding values for `O=C(Nc1ccccc1)c1cc2ccccc2c(=O)s1` are 83%, 78% and 75%.
In the case of `COc1ccc2cc(C(=O)N3CCCCCC3)sc(=O)c2c1OC`, the GI50 was 34.7 µM in the assay on Malme-3M and 2.75 µM in [3]. Also, the TGI in the assay with Malme-3M (read-out: pTGI (converted)) is above 100 µM; in [3] it was 8.13 µM.
For `CCOC(=O)c1ccc(NC(=O)c2cc3ccc(OC)c(OC)c3c(=O)s2)cc1`, the growth at 100 µM in the assay with SF-268 came to 117%; in the assay on MCF7, 105%; with NCI-H460 it was 103%. Also, the inhibition at 10 µg/mL in assay [1] stood at 20.9%. Moreover, the inhibition at 1 µg/mL in assay [2] is -0.53%.
As to `COc1ccc2cc(C(=O)Nc3cc(C)on3)sc(=O)c2c1OC`, the growth at 100 µM in the assay on SF-268 was 51%; in the assay with MCF7 it was 52%; in the assay with NCI-H460 it was 70%. Besides, the inhibition at 10 µg/mL in assay [1] was found to be 3.93%. The inhibition at 1 µg/mL in assay [2] was 12.2%.
`CCOC(=O)c1cc2ccccc2c(=O)s1`: in assay [1], the inhibition at 10 µg/mL was -3.91%. The inhibition at 1 µg/mL in assay [2] amounted to 35.8%.
On to `O=C(O)CNC(=O)c1cc2ccccc2c(=O)s1`, for which the inhibition at 10 µg/mL in assay [1] is 0.18%. The inhibition at 1 µg/mL in assay [2] was 10.8%.
Consider `COc1ccc2cc(C(=O)Nc3ccc(O)cc3)sc(=O)c2c1OC`, for which the GI50 with MDA-MB-435 is 18.6 µM; in the assay on KM12, 26.3 µM; in the assay on SR, 3.47 µM; in the assay with CCRF-CEM it was 5.62 µM; in assay [3], 17.8 µM. Moreover, the TGI in the assay with MDA-MB-435 (read-out: pTGI (converted)) was 77.6 µM; in the assay with KM12 (read-out: pTGI) it was above 100 µM; in the assay with SR, 42.7 µM; in the assay on CCRF-CEM (read-out: pTGI (converted)), above 100 µM; in [3] it was 95.5 µM.
As for `O=C(c1cc2ccccc2c(=O)s1)N1CCOCC1`, the values for the growth at 100 µM in the assay on SF-268, in the assay on MCF7 and in the assay with NCI-H460 were 111%, 114% and 109%, respectively. Moreover, the inhibition at 10 µg/mL in assay [1] came out at 8.15%. Further, the inhibition at 1 µg/mL in assay [2] is 8.13%.
As to `O=C(Nc1cccc(C(F)(F)F)c1)c1cc2ccccc2c(=O)s1`, the inhibition at 10 µg/mL in [1] was -7.12%. In [2], the inhibition at 1 µg/mL amounted to 5.78%.
For `COc1ccc2cc(C(=O)Nc3ccccc3C(F)(F)F)sc(=O)c2c1OC`, the growth at 100 µM with SF-268 worked out at 107%; in the assay on MCF7, 99%; with NCI-H460 it was 90%. In addition, the inhibition at 10 µg/mL in assay [1] was determined as 2.91%. For the same compound, in [2], the inhibition at 1 µg/mL was found to be 6.86%.
`COC(=O)c1cc2ccc(OC)c(OC)c2c(=O)s1`: the growth at 100 µM in the assay on SF-268 turned out to be 113%; in the assay on MCF7 it was 108%; in the assay with NCI-H460, 82%.
The matching figures for `COc1ccc2cc(C(=O)NCC(=O)O)sc(=O)c2c1OC`: 112%, 109% and 109%.
Regarding `COc1ccc2cc(C(=O)Nc3ccc(Cl)cc3)sc(=O)c2c1OC`, the growth at 100 µM in the assay with SF-268 was found to be 91%; in the assay on MCF7 it was 80%; in the assay on NCI-H460, 93%. Besides, in [1], the inhibition at 10 µg/mL was found to be 5.99%. Moreover, the inhibition at 1 µg/mL in assay [2] was 5.77%.
As to `O=C(O)c1cc2ccccc2c(=O)s1`, in [1], the inhibition at 10 µg/mL was found to be 0.05%. Besides, the inhibition at 1 µg/mL in assay [2] was found to be 16.8%.
Regarding `Cc1c(NC(=O)c2cc3ccccc3c(=O)s2)c(=O)n(-c2ccccc2)n1C`, the growth at 100 µM was 106% in the assay with SF-268, 107% with MCF7 and 52% in the assay on NCI-H460.

The values are drawn from ChEMBL document CHEMBL3124905, “Isothiocoumarin-3-carboxylic acid derivatives: synthesis, anticancer and antitrypanosomal activity evaluation” (Eur J Med Chem, 2014).
